Laboratory results: ChEMBL document CHEMBL1142722, “Discovery and selection of TMC114, a next generation HIV-1 protease inhibitor” (J Med Chem, 2005)

Columns and labels:
[1] = system: Human immunodeficiency virus 1; experiment: Effective concentration against PI-Resistant HIV strain (M5); assay type: functional, organism-based; details: for EC50: Human immunodeficiency virus 1
Summary of the method: (§1)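 MTT cytopathic-effect assay in MT-4 cells infected with recombinant HIV carrying clinical-isolate-derived protease and RT sequences in an HXB2-derived backbone. Inoculum 200-250 CCID50/well, 30 000 cells/well, compound over a concentration range. Incubation 5 days at 37 °C, 5% CO2. […] Cytotoxicity run in parallel on mock-infected cells.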

[2] = Percentage of remaining compound after 30 min incubation in dog liver microsomes was determined as metabolic stability; assay type: ADME, Canis lupus familiaris, Microsome; details: read-out: Remaining compound
Summary of the method: (§2)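 Compound incubated with rat, dog or human liver microsomes for 30 min at 37 °C. Residual parent compound in the reaction mixture was measured directly by LC-MS and expressed as % remaining.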

[3] = system: Human immunodeficiency virus 1; experiment: Effective concentration as average activity on mutant HIV panel (AVMUT); assay type: functional, organism-based; details: for EC50: Human immunodeficiency virus 1
Summary of the method: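 Mean pEC50 across the panel of PI-resistant recombinant clinical-isolate strains. Each strain was tested by MTT CPE assay in MT-4 cells at 200-250 CCID50/well and 30 000 cells/well, read after 5 days at 37 °C, 5% CO2.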

[4] = system: Human immunodeficiency virus 1; experiment: Effective concentration against PI-Resistant HIV strain (M3); assay type: functional, organism-based; details: for EC50: Human immunodeficiency virus 1; summary of the method: as §1
[5] = Percentage of remaining compound after 30 min incubation in rat liver microsomes was determined as metabolic stability; assay type: ADME, Microsome; details: read-out: Remaining compound; summary of the method: as §2
[6] = system: Human immunodeficiency virus 1; experiment: Effective concentration against PI-Resistant HIV strain (M1); assay type: functional, organism-based; summary of the method: as §1
[7] = system: Human immunodeficiency virus 1; experiment: Effective concentration against PI-Resistant HIV strain (M4); assay type: functional, organism-based; details: for EC50: Human immunodeficiency virus 1; summary of the method: as §1
[8] = system: Human immunodeficiency virus 1; experiment: Effective concentration of against HIV Wild Type (IIIB) strain; assay type: functional, organism-based; details: for EC50: Human immunodeficiency virus 1
Summary of the method: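 Wild-type HIV-1 IIIB was tested in MT-4 cells by MTT colorimetric CPE assay. Compound was serially diluted, with virus at 200-250 CCID50/well and 30 000 cells/well. […] Mock-infected cultures were run in parallel for cytotoxicity.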

[9] = Percentage of remaining compound after 30 min incubation in human liver microsomes was determined as metabolic stability; assay type: ADME, Microsome; details: read-out: Remaining compound; summary of the method: as §2
[10] = system: Human immunodeficiency virus 1; experiment: Effective concentration against PI-Resistant HIV strain (M2); assay type: functional, organism-based; details: for EC50: Human immunodeficiency virus 1; summary of the method: as §1
[11] = Maximum plasma concentration in dog after 80 mg/kg oral administration; assay type: ADME, organism-based, Canis lupus familiaris; parameters: dose 80 mg/kg, route oral
Summary of the method: (§3)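 Single oral dose of 80 mg/kg given to dogs as a PEG400 solution. Plasma exposure parameters are reported as the mean of four measurements, with the standard deviation in parentheses.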

[12] = Area under concentration time curve value in dog after 80 mg/kg oral administration; assay type: ADME, organism-based, Canis lupus familiaris; parameters: dose 80 mg/kg, route oral; details: in vivo; summary of the method: as §3
[13] = Half-life in dog after 80 mg/kg oral administration; assay type: ADME, organism-based, Canis lupus familiaris; parameters: dose 80 mg/kg, route oral; details: in vivo; summary of the method: as §3
[14] = Time to reach maximum concentration in dog after 80 mg/kg oral administration; assay type: ADME, organism-based, Canis lupus familiaris; parameters: dose 80 mg/kg, route oral; details: in vivo; summary of the method: as §3

CC(C)CN(C[C@@H](O)[C@H](Cc1ccccc1)NC(=O)O[C@H]1CCOC1)S(=O)(=O)c1ccc(N)cc1
EC50 [1]: 0.741 µM | remaining at 0.5 h [2]: 81% | EC50 [3]: 0.324 µM | EC50 [4]: 0.195 µM | remaining at 0.5 h [5]: 83% | EC50 [6]: 0.741 µM | EC50 [7]: 0.17 µM | EC50 [8]: 0.0372 µM | remaining at 0.5 h [9]: 116% | EC50 [10]: 0.204 µM

CC(C)CN(C[C@@H](O)[C@H](Cc1ccccc1)NC(=O)O[C@@H]1CO[C@@H]2OCC[C@@H]21)S(=O)(=O)c1ccc(N)cc1
EC50 [1]: 0.0263 µM | EC50 [3]: 0.0309 µM | EC50 [4]: 0.0214 µM | EC50 [6]: 0.0372 µM | EC50 [7]: 0.0214 µM | EC50 [8]: 0.0107 µM | EC50 [10]: 0.0603 µM

CC(C)CN(C[C@@H](O)[C@H](Cc1ccccc1)NC(=O)O[C@H]1CO[C@H]2OCC[C@H]21)S(=O)(=O)c1ccc([N+](=O)[O-])cc1
EC50 [1]: 0.0457 µM | EC50 [3]: 0.0214 µM | EC50 [4]: 0.00457 µM | EC50 [6]: 0.0339 µM | EC50 [7]: 0.0219 µM | EC50 [8]: 0.00245 µM | EC50 [10]: 0.0295 µM

CC(C)CN(C[C@@H](O)[C@H](Cc1ccccc1)NC(=O)O[C@H]1CO[C@H]2OCC[C@H]21)S(=O)(=O)c1cccc(N)c1
EC50 [1]: 0.0263 µM | EC50 [3]: 0.0427 µM | EC50 [4]: 0.0282 µM | EC50 [6]: 0.759 µM | EC50 [7]: 0.0263 µM | EC50 [8]: 0.00437 µM | EC50 [10]: 0.0479 µM

CC(C)CN(C[C@@H](O)[C@H](Cc1ccccc1)NC(=O)O[C@H]1CO[C@H]2OCC[C@H]21)S(=O)(=O)c1ccc(CN)cc1
EC50 [1]: 0.00562 µM | EC50 [3]: 0.00776 µM | EC50 [4]: 0.00603 µM | EC50 [6]: 0.00759 µM | EC50 [7]: 0.00661 µM | EC50 [8]: 0.00708 µM | EC50 [10]: 0.0158 µM

CC(C)CN(C[C@@H](O)[C@H](Cc1ccccc1)NC(=O)O[C@H]1CO[C@H]2OCC[C@H]21)S(=O)(=O)c1ccc(O)cc1
EC50 [1]: 0.00617 µM | EC50 [3]: 0.00871 µM | EC50 [4]: 0.00603 µM | EC50 [6]: 0.0234 µM | EC50 [7]: 0.00603 µM | EC50 [8]: 0.00631 µM | EC50 [10]: 0.01 µM

CC(C)CN(C[C@@H](O)[C@H](Cc1ccccc1)NC(=O)O[C@H]1CO[C@H]2OCC[C@H]21)S(=O)(=O)c1ccc2c(c1)OCO2
EC50 [1]: 0.00407 µM | remaining at 0.5 h [2]: 53% | EC50 [3]: 0.00646 µM | Cmax [11]: 3780 ng/mL | EC50 [4]: 0.00347 µM | AUC last [12]: 18100 ng·h/mL | remaining at 0.5 h [5]: 21% | EC50 [6]: 0.0324 µM | EC50 [7]: 0.00398 µM | half-life [13]: 2.06 h | EC50 [8]: 0.000617 µM | Tmax [14]: 2.5 h | remaining at 0.5 h [9]: 52% | EC50 [10]: 0.00646 µM

CC(C)CN(C[C@@H](O)[C@H](Cc1ccccc1)NC(=O)O[C@@H]1CO[C@H]2OCC[C@H]21)S(=O)(=O)c1ccc(N)cc1
EC50 [3]: 0.977 µM | EC50 [4]: 0.479 µM | EC50 [6]: 0.759 µM | EC50 [7]: 1.12 µM | EC50 [8]: 0.24 µM | EC50 [10]: 2.24 µM

CC(C)CN(C[C@@H](O)[C@H](Cc1ccccc1)NC(=O)O[C@H]1CO[C@@H]2OCC[C@@H]21)S(=O)(=O)c1ccc(N)cc1
EC50 [8]: 0.309 µM

CC(C)CN(C[C@@H](O)[C@H](Cc1ccccc1)NC(=O)O[C@H]1CO[C@H]2OCC[C@H]21)S(=O)(=O)c1ccc(I)cc1
EC50 [1]: 0.00501 µM | EC50 [3]: 0.00871 µM | EC50 [4]: 0.00407 µM | EC50 [6]: 0.0331 µM | EC50 [7]: 0.00525 µM | EC50 [8]: 0.00151 µM | EC50 [10]: 0.0138 µM

CC(=O)c1ccc(S(=O)(=O)N(CC(C)C)C[C@@H](O)[C@H](Cc2ccccc2)NC(=O)O[C@H]2CO[C@H]3OCC[C@H]32)cc1
EC50 [1]: 0.0117 µM | EC50 [3]: 0.0138 µM | EC50 [4]: 0.00603 µM | EC50 [6]: 0.0316 µM | EC50 [8]: 0.00195 µM | EC50 [10]: 0.0158 µM

CC(C)CN(C[C@@H](O)[C@H](Cc1ccccc1)NC(=O)O[C@H]1CO[C@H]2OCC[C@H]21)S(=O)(=O)c1ccc(C#N)cc1
EC50 [1]: 0.138 µM | EC50 [3]: 0.0977 µM | EC50 [4]: 0.0398 µM | EC50 [6]: 0.115 µM | EC50 [7]: 0.0891 µM | EC50 [8]: 0.00525 µM | EC50 [10]: 0.155 µM

COc1ccc(S(=O)(=O)N(CC(C)C)C[C@@H](O)[C@H](Cc2ccccc2)NC(=O)O[C@H]2CO[C@H]3OCC[C@H]32)cc1
EC50 [1]: 0.00288 µM | remaining at 0.5 h [2]: 11% | EC50 [3]: 0.00447 µM | Cmax [11]: 1180 ng/mL | EC50 [4]: 0.00224 µM | AUC last [12]: 2700 ng·h/mL | remaining at 0.5 h [5]: 25% | EC50 [6]: 0.0102 µM | EC50 [7]: 0.00468 µM | half-life [13]: 1.47 h | EC50 [8]: 0.000589 µM | Tmax [14]: 0.6 h | remaining at 0.5 h [9]: 56% | EC50 [10]: 0.00603 µM

CC(C)(C)NC(=O)[C@@H]1CN(Cc2cccnc2)CCN1C[C@@H](O)C[C@@H](Cc1ccccc1)C(=O)N[C@H]1c2ccccc2C[C@H]1O
remaining at 0.5 h [2]: 85% | remaining at 0.5 h [5]: 97% | remaining at 0.5 h [9]: 95%

CC(C)CN(C[C@@H](O)[C@H](Cc1ccccc1)NC(=O)OC1COC2OCCC12)S(=O)(=O)c1ccccc1 (mixture of isomers)
EC50 [1]: 0.0309 µM | EC50 [3]: 0.0676 µM | EC50 [4]: 0.0479 µM | EC50 [6]: 0.166 µM | EC50 [7]: 0.0417 µM | EC50 [8]: 0.00275 µM | EC50 [10]: 0.135 µM

Cc1ccc(S(=O)(=O)N(CC(C)C)C[C@@H](O)[C@H](Cc2ccccc2)NC(=O)OC2COC3OCCC23)cc1 (mixture of isomers)
EC50 [1]: 0.0407 µM | EC50 [3]: 0.0603 µM | EC50 [4]: 0.0355 µM | EC50 [6]: 0.129 µM | EC50 [7]: 0.038 µM | EC50 [8]: 0.00525 µM | EC50 [10]: 0.107 µM

CC(C)CN(C[C@@H](O)[C@H](Cc1ccccc1)NC(=O)O[C@H]1CO[C@H]2OCC[C@H]21)S(=O)(=O)c1ccc(N)cc1 (stereo in doubt; form 1)
Log EC50 [1]: -6.9 | Log EC50 [3]: -6.81 | Log EC50 [4]: -6.76 | Log EC50 [7]: -6.84 | Log EC50 [8]: -7.36 | Log EC50 [10]: -6.72

CC(C)CN(C[C@@H](O)[C@H](Cc1ccccc1)NC(=O)O[C@H]1CO[C@H]2OCC[C@H]21)S(=O)(=O)c1ccc(N)cc1 (stereo in doubt; form 2)
remaining at 0.5 h [2]: 80% | Log EC50 [3]: -8.29 | Cmax [11]: 19100 ng/mL | Log EC50 [4]: -8.14 | AUC last [12]: 74100 ng·h/mL | remaining at 0.5 h [5]: 92% | EC50 [6]: 0.00513 µM | half-life [13]: 0.781 h | Log EC50 [8]: -8.39 | Tmax [14]: 1 h | remaining at 0.5 h [9]: 85% | Log EC50 [10]: -8.14
